Experimental data published in ChEMBL document CHEMBL4513216, “Probing the Open Global Health Chemical Diversity Library for Multistage-Active Starting Points for Next-Generation Antimalarials” (ACS Infect Dis, 2020).

Test: Toxicity liver stage against HepG2, at 10uM
Type: cell-based
Design: test concentration 10 uM, cell line HepG2-A16-CD81EGFP
Settings: human, HepG2-A16-CD81EGFP cells; read-out: INHIBITION
Outline: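 Uninfected HepG2-A16-CD81EGFP cells, 3 × 10^3 per well, 1536-well, plated on prespotted compound at 10 μM final, parasite-free screening media added to match infected plates; puromycin 10 μM positive, DMSO 0.5% negative; run in parallel with 48 h PbLuc assay at 37 °C, 5% CO2; viability by CellTiter-Glo luminescence, normalized to controls.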

**Q.** For `CC1CN(CCOc2cccc(C#N)c2)CCN1Cc1nccn1C` (stereo unspecified), which cytotoxicity at 10 µM is on record?
**A.** -2.81%

**Q.** Which cytotoxicity at 10 µM does the source give for `Cc1nc(CN2CCC(N(C)Cc3noc(C(C)C)n3)C2)cs1` (stereo unspecified) here?
**A.** -14.1%

**Q.** For `COCCn1cc(CC(=O)Nc2c(C)nn(C)c2C)c2ccccc21`, which cytotoxicity at 10 µM is on record?
**A.** 1.18%

**Q.** With `CCOc1cccc(CCNC(=O)NC2CCc3[nH]ncc3C2)n1` (stereo unspecified) as the molecule, how does the cytotoxicity at 10 µM read?
**A.** 8.95%

**Q.** For `CCn1cc(-c2n[nH]c(=O)n2-c2ccc3c(c2)OCO3)c(C)n1`, which cytotoxicity at 10 µM is on record?
**A.** 2.25%

**Q.** For `O=C(CC1C=CCC1)N1CCc2ncnc(NCc3ccon3)c2CC1` (stereo unspecified), which cytotoxicity at 10 µM is on record?
**A.** 22.8%

**Q.** With `CCCc1nc(Nc2cccc(C(N)=O)c2)c2c(n1)c(C)nn2CC` as the molecule, how does the cytotoxicity at 10 µM read?
**A.** 3.31%

**Q.** Which cytotoxicity at 10 µM does the source give for `O=C(NCCOc1ncc(Cl)cc1Cl)c1ccncc1F` here?
**A.** -3.78%

**Q.** For `N#Cc1ccc(F)c(CN2CCCC2Cn2cnc3ccccc32)c1` (stereo unspecified), which cytotoxicity at 10 µM is on record?
**A.** 0.224%

**Q.** With `CC(C)CC(=O)N1CCC2(CC1)COCCN2Cc1ccc(F)cc1` as the molecule, how does the cytotoxicity at 10 µM read?
**A.** -77.1%

**Q.** Which cytotoxicity at 10 µM does the source give for `COc1cc(NC(=O)c2cccc(N(C)C)c2)cc(OC)c1` here?
**A.** 0.03%

**Q.** With `COc1ccccc1-n1nc(CC(C)C)nc1Cc1nnc(N)s1` as the molecule, how does the cytotoxicity at 10 µM read?
**A.** 6.17%

**Q.** Which cytotoxicity at 10 µM does the source give for `O=C(CN1CCCCCC1=O)NC1CCc2nccn2C1` (stereo unspecified) here?
**A.** 2.8%

**Q.** Which cytotoxicity at 10 µM does the source give for `Cn1ncc2c1C(COCC1CC1)N(C(=O)c1ccncn1)CC2` (stereo unspecified) here?
**A.** -132%

**Q.** Which cytotoxicity at 10 µM does the source give for `CC(Cn1cccn1)NC(=O)NCCN1CCCCCC1=O` (stereo unspecified) here?
**A.** 12.3%

**Q.** With `Cc1cc(N2CCCC(c3nncn3C3CC3)C2)ncn1` (stereo unspecified) as the molecule, how does the cytotoxicity at 10 µM read?
**A.** -6.48%

**Q.** With `O=C(NS(=O)(=O)c1ccc2c(c1)OCCO2)c1ccc(Br)cc1F` as the molecule, how does the cytotoxicity at 10 µM read?
**A.** 0.553%

**Q.** For `CSCCC(C)(O)CNC(=O)Nc1ccccc1C` (stereo unspecified), which cytotoxicity at 10 µM is on record?
**A.** -1.44%

**Q.** With `Cc1cnn(CCC(=O)N2CCCC(c3nc(C)c(C)s3)C2)c1` (stereo unspecified) as the molecule, how does the cytotoxicity at 10 µM read?
**A.** -19.2%

**Q.** For `COc1ccc(COCC(=O)NC2CCc3nc(C)cn3C2)cc1` (stereo unspecified), which cytotoxicity at 10 µM is on record?
**A.** 1.6%

**Q.** For `CCCn1ncc(C(=O)N(Cc2cccnc2)C[C@@H]2CCC(=O)N2)c1C`, which cytotoxicity at 10 µM is on record?
**A.** 7.69%

**Q.** Which cytotoxicity at 10 µM does the source give for `O=C(C1CC=CC1)N1CCc2ncnc(-c3ccncc3)c2CC1` here?
**A.** 2.31%

**Q.** With `N#CCCCS(=O)(=O)NC1(c2cccc(Br)c2)CC1` as the molecule, how does the cytotoxicity at 10 µM read?
**A.** 2.99%

**Q.** Which cytotoxicity at 10 µM does the source give for `Cc1cc(CSc2nc(=O)ccn2C(C)C)no1` here?
**A.** 14.9%

**Q.** With `CC(C)(NC(=O)c1ccc(-c2ccccc2F)s1)C(N)=O` as the molecule, how does the cytotoxicity at 10 µM read?
**A.** 12.7%

**Q.** Which cytotoxicity at 10 µM does the source give for `CCS(=O)(=O)N1CCN(C)c2ncccc2C1` here?
**A.** 2.88%

**Q.** With `CC(C)c1nc(O)c2nnn(C[C@H]3CCCN(Cc4cccs4)C3)c2n1` as the molecule, how does the cytotoxicity at 10 µM read?
**A.** 10.8%

**Q.** With `Cn1cc(NS(=O)(=O)c2ccc3c(c2)CCCC3)ccc1=O` as the molecule, how does the cytotoxicity at 10 µM read?
**A.** 40.7%

**Q.** Which cytotoxicity at 10 µM does the source give for `CCc1nccn1-c1nccnc1C1CCN(C(=O)COC)CC1` here?
**A.** -19.7%

**Q.** With `CC[C@H]1CN2CC[C@H]1C[C@@H]2CNC(=O)Nc1cc(OC)cc(OC)c1` as the molecule, how does the cytotoxicity at 10 µM read?
**A.** 3.39%

**Q.** With `CNS(=O)(=O)c1cccc(C(C)NCc2ccncc2)c1` (stereo unspecified) as the molecule, how does the cytotoxicity at 10 µM read?
**A.** -2.53%

**Q.** For `COc1ccc(S(=O)(=O)N2CCN(C)c3ncccc3C2)cc1`, which cytotoxicity at 10 µM is on record?
**A.** -110%

**Q.** With `CCC(CC)c1cc(CNC(=O)N2CCC(CO)CC2)on1` as the molecule, how does the cytotoxicity at 10 µM read?
**A.** 3.76%

**Q.** Which cytotoxicity at 10 µM does the source give for `O=C(NCc1nnc2n1CCCCC2)N1CCC2(CCCCC2)C1` here?
**A.** -13.4%

**Q.** For `Cc1ccc(C2CSCCN2CCS(C)(=O)=O)cc1` (stereo unspecified), which cytotoxicity at 10 µM is on record?
**A.** -8.3%

**Q.** Which cytotoxicity at 10 µM does the source give for `Cc1cccc(-c2ncc(CNC(C)Cc3ncccc3C)cn2)c1` (stereo unspecified) here?
**A.** -13.2%

**Q.** With `CC(C)(C)c1nc(CN2CCCC2Cn2cncn2)no1` (stereo unspecified) as the molecule, how does the cytotoxicity at 10 µM read?
**A.** 1.93%

**Q.** Which cytotoxicity at 10 µM does the source give for `C[C@H](c1ccc(F)cc1)n1c(C2CCN(C)CC2)n[nH]c1=O` here?
**A.** 9.93%

**Q.** For `CCOc1ccc(NC(C)=O)cc1S(=O)(=O)Nc1ccon1`, which cytotoxicity at 10 µM is on record?
**A.** -10.8%

**Q.** For `Cc1cccc(OCCNC(=O)CN2CCN(C)CC2C)c1` (stereo unspecified), which cytotoxicity at 10 µM is on record?
**A.** -2.66%

**Q.** Which cytotoxicity at 10 µM does the source give for `Cc1ccc(C(=O)Nc2ccccc2F)n1C` here?
**A.** 0.339%

**Q.** Which cytotoxicity at 10 µM does the source give for `Cc1ccc(C2CSCCN2C(=O)C2=CCCC2)o1` (stereo unspecified) here?
**A.** -6.12%

**Q.** With `Cc1cc(-c2nc(-c3ccccn3)nn2C2CCN(C)CC2)nc(C)n1` as the molecule, how does the cytotoxicity at 10 µM read?
**A.** -3.14%

**Q.** Which cytotoxicity at 10 µM does the source give for `CC(=O)N1CCC(CCc2ccnc(NC(=O)c3ccccn3)c2)CC1` here?
**A.** 0.15%

**Q.** With `O=C(Nc1ccccc1)C1CCN(C(=O)COc2ccccc2F)CC1` as the molecule, how does the cytotoxicity at 10 µM read?
**A.** 8.94%

**Q.** For `COCCN(C)C[C@@H]1CN(C(=O)c2ccc(C)c(Cl)c2)C[C@@H]1CO`, which cytotoxicity at 10 µM is on record?
**A.** -0.678%
